Experimental data: ChEMBL document CHEMBL1127070, “Synthesis and binding properties of MK-801 isothiocyanates; (+)-3-isothiocyanato-5-methyl-10,11-dihydro-5H-dibenzo[a,d]cyclohepten- 5,10-imine hydrochloride: a new, potent and selective electrophilic affinity ligand for the NMDA receptor-coupled phencyclidine binding site” (J Med Chem, 1993)

Columns and labels:
Glutamate NMDA receptor [1] = assay: Tested for the inhibition of [3H]dizocilpine binding to N-methyl-D-aspartate (NMDA) receptor-coupled phencyclidine binding site; type: protein-complex assay
Method in brief: (§1)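 Rat brain membranes (Sprague–Dawley, whole brain minus cerebellum) in 5 mM Tris-HCl pH 7.4, washed by repeated 20000g spins. Incubation with 2 nM (+)-[3H]-3, 10 μM glutamate and 10 μM glycine for 90 min at 5 °C. Nonspecific binding defined with 10 μM (+)-3. Filtration, then scintillation counting.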

[2] = target: T1, Glutamate NMDA receptor (Rattus norvegicus) (UniProt P35439+Q00959+Q00960+Q00961+Q62645+Q8VHN2+Q9R1M7); assay: Tested for the % inactivation of [3H]dizocilpine binding to NMDA receptor at 10 uM); type: protein-complex assay
Method in brief: (§2)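 Thawed rat brain homogenates pretreated with isothiocyanate for 30 min at 5 °C. Washed three times with buffer containing 100 μM glutamate, 30 μM glycine and 300 μM MgCl2, which removes reversible ligand. Binding of 2 nM (+)-[3H]-3 then measured as in the reversible assay. % inactivation is versus similarly washed untreated controls. Triplicates, mean ± SEM of ≥2 experiments.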

Glutamate NMDA receptor [3] = assay: Tested for in vitro inhibition of the displacement of [3H]1-[1-(2-thieny])cyclohexyl] peridine from NMDA receptor; type: protein-complex assay
Glutamate NMDA receptor [4] = assay: Tested for in vitro inhibition of the displacement of (+)-[3H]dizocilpine from NMDA receptor; type: protein-complex assay; method in brief: as §1
[5] = target: Sigma non-opioid intracellular receptor 1 (Rattus norvegicus, UniProt Q9R0C9); assay: Tested for in vitro inhibition of the displacement of (+)-[3H]pentazocine from sigma opioid receptor
Method in brief: (§3)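 Reversible and wash-resistant displacement assays used published protocols, with extra washes added to remove unreacted compound. Final radioligand levels were [3H]flunitrazepam 1 nM, (+)-[3H]pentazocine 3 nM, [3H]FOXY 2 nM, [3H]QNB 0.5 nM and [3H]mazindol 5 nM. Test compound went up to 100 μM. Runs were in triplicate, with at least two experiments. Ki came from Cheng-Prusoff.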

[6] = target: Muscarinic acetylcholine receptor; assay: Tested for in vitro inhibition of the displacement of [3H]quinuclidinyl benzilate muscarinic receptor; type: protein assay
Mu-type opioid receptor = Mu-type opioid receptor (Rattus norvegicus, UniProt P33535); assay: Tested for in vitro inhibition of the displacement of [3H]FOXY from mu opioid receptor; method in brief: as §3
[7] = target: GABA-A receptor; anion channel; assay: In vitro inhibition of [3H]flunitrazepam displacement from GABA-A receptor; type: protein-complex assay, Rattus norvegicus; method in brief: as §3
[8] = target: Sodium-dependent dopamine transporter (Rattus norvegicus) (UniProt P23977); assay: Tested for in vitro inhibition of the displacement of [3H]mazindol from dopamine transporter
[9] = target: T1, Glutamate NMDA receptor (Rattus norvegicus); assay: Tested for % inactivation of the displacement of (+)-[3H]dizocilpine from NMDA receptor by 100 nM; type: protein-complex assay; method in brief: as §2
[10] = target: T1, Glutamate NMDA receptor (Rattus norvegicus); assay: Tested for % inactivation of the displacement of [3H]1-[1-(2-thieny])cyclohexyl] peridine from NMDA receptor by 100 nM; type: protein-complex assay
[11] = target: Muscarinic acetylcholine receptor; assay: Tested for in vitro inhibition of the displacement of [3H]QNB from CNS receptor; type: protein assay; method in brief: as §3

Mu-type opioid receptor, sequence (P33535 whole entry): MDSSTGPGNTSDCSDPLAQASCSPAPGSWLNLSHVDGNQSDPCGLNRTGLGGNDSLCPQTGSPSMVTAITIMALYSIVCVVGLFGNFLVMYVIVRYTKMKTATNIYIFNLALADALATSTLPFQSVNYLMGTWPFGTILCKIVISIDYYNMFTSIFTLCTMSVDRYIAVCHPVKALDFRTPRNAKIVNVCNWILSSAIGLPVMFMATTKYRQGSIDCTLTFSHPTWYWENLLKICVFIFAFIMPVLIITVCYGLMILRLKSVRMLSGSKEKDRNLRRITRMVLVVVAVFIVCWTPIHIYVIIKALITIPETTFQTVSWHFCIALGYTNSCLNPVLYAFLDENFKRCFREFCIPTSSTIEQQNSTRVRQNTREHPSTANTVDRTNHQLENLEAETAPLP
Sodium-dependent dopamine transporter (Rattus norvegicus), sequence (P23977 whole entry, looked up): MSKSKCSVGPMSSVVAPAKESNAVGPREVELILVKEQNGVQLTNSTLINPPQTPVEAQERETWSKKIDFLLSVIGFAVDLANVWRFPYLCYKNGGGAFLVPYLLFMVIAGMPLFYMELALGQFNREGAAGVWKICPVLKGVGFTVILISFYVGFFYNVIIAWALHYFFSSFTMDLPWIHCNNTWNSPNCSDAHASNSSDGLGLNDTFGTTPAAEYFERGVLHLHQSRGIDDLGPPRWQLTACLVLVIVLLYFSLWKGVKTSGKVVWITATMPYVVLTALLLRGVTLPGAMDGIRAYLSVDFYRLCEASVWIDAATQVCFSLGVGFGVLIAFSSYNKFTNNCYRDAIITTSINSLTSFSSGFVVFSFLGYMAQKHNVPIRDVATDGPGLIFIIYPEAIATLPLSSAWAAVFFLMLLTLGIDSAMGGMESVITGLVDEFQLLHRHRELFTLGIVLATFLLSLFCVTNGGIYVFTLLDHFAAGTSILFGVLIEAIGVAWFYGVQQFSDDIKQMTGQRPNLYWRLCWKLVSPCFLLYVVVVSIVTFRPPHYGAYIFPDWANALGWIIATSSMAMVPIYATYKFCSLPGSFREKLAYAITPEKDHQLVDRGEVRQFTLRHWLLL
Sigma non-opioid intracellular receptor 1, sequence (Q9R0C9 whole entry): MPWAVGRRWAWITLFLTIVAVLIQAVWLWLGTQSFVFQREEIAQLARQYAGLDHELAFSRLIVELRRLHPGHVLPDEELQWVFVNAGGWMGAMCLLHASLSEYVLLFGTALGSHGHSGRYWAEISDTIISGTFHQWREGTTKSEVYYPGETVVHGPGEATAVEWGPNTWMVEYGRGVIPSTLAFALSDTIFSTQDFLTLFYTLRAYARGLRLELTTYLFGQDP

CC[C@]1(c2cccc(N=C=S)c2)OC[C@H]([C@@H]2CCCCN2)O1
Ki (Glutamate NMDA receptor [1]): 94 nM
Activity [2]: 55%

C[C@]12N[C@H](Cc3cc(N=C=S)ccc31)c1ccccc12
Ki (Glutamate NMDA receptor [1]): 843 nM

S=C=Nc1cccc(C2(N3CCCCC3)CCCCC2)c1
Ki (Glutamate NMDA receptor [1]): 535 nM

C[C@]12N[C@H](Cc3ccc(N=C=S)cc31)c1ccccc12 (stereo in doubt; (+)-8a) [listing 1 of 2 here]
Ki (Glutamate NMDA receptor [3]): 132 nM
Ki (Glutamate NMDA receptor [4]): 37 nM
Ki (Glutamate NMDA receptor [1]): 37 nM
Ki [5]: 4810 nM
Ki [6]: > 100000 nM
Ki (Mu-type opioid receptor): > 100000 nM
Ki [7]: > 100000 nM
Ki [8]: 6950 nM

C[C@]12N[C@H](Cc3ccc(N=C=S)cc31)c1ccccc12 (stereo in doubt; (+)-8a) [listing 2 of 2 here]
Activity [2]: 56%
Activity [9]: 53%
Activity [10]: 50%

C[C@]12N[C@H](Cc3ccc(N=C=S)cc31)c1ccccc12 (stereo in doubt; (-)-8a)
Ki (Glutamate NMDA receptor [1]): 838 nM

C[C@]12N[C@H](Cc3ccccc31)c1ccccc12 [DIZOCILPINE]
Ki (Mu-type opioid receptor): > 100000 nM
Ki [7]: > 100000 nM
Ki [8]: 40900 nM
Ki [11]: > 100000 nM
